Measured values reported in ChEMBL document CHEMBL1121883, “1-(Naphthylalkyl)-1H-imidazole derivatives, a new class of anticonvulsant agents” (J Med Chem, 1981).

What was measured:
Format in all cases: functional
Mus musculus [1] = assay: Compound was evaluated for anticonvulsant activity by maximal electroshock assay(MES) in mice after po administration; 69-90
In short: (§1)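 Male Hilltop ICR-derived mice (19-30 g), groups of 8-10, given compound or aqueous vehicle orally. The transcorneal 60-Hz shock (50 mA, 0.2 s) followed a 30 min pretreatment and a wire-hang neurological check (10 s). ED50 and 95% confidence limits were obtained from quantal data by the Litchfield-Wilcoxon method.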

Mus musculus [2] = assay: Compound was evaluated for anticonvulsant activity by maximal electroshock assay(MES) in mice after ip administration; 13-43
In short: (§2)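 Male Hilltop ICR-derived mice (19-30 g), groups of 8-10, dosed ip with compound or aqueous vehicle. After 15 min pretreatment, a transcorneal 60-Hz, 50 mA shock was given for 0.2 s. Just before the shock, each mouse was tested on a horizontal wire (10 s). Quantal data were analysed by Litchfield-Wilcoxon to give ED50 with 95% confidence limits.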

Mus musculus [3] = assay: Dose causing a neurological deficit in 50% of mice after ip administration.
In short: (§3)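 Traction test in male Hilltop ICR-derived mice (19-30 g, groups of 8-10) just before electroshock, 15 min after ip or 30 min after oral dosing. Mice placed on a 16-gauge, 65-cm copper wire 40 cm above the table; deficit scored as failure to stay on for 10 s. ND50 with 95% limits by Litchfield-Wilcoxon.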

Mus musculus [4] = assay: Dose causing a neurological deficit in 50% of mice following p.o. administration.; in short: as §3
Mus musculus [5] = assay: Protective index defined as ND50 (p.o.) divided by MES ED50(op)
In short: (§4)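 Ratio of ND50 from the wire traction test to MES ED50, both measured by the same route (ip or oral) in the same animals. Quantal dose-response data for each were evaluated by Litchfield-Wilcoxon.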

Mus musculus [6] = assay: Protective index is defined as ND50 (i.p.) divided by MES ED50(i.p.); in short: as §4
Mus musculus [7] = assay: Compound was evaluated for anticonvulsant activity by maximal electroshock assay(MES) in mice after ip administration; 62-102; in short: as §2
Mus musculus [8] = assay: Compound was evaluated for anticonvulsant activity by maximal electroshock assay(MES) in mice after ip administration; 23-38; in short: as §2
Mus musculus [9] = assay: Dose of compound causing a neurological deficit in 50% of mice after ip administration; 70-93; in short: as §3
Mus musculus [10] = assay: Compound was evaluated for anticonvulsant activity by maximal electroshock assay(MES) in mice after po administration; 41-77; in short: as §1
Mus musculus [11] = assay: Dose of compound causing a neurological deficit in 50% of mice after ip administration; 16-49; in short: as §3
Mus musculus [12] = assay: Compound was evaluated for anticonvulsant activity by maximal electroshock assay(MES) in mice after ip administration; 37-68; in short: as §2
Mus musculus [13] = assay: Compound was evaluated for anticonvulsant activity by maximal electroshock assay(MES) in mice after ip administration; 8-17; in short: as §2
Mus musculus [14] = assay: Dose of compound causing a neurological deficit in 50% of mice after ip administration; 45-89; in short: as §3
Mus musculus [15] = assay: Compound was evaluated for anticonvulsant activity by maximal electroshock assay(MES) in mice after ip administration; 8-13; in short: as §2
Mus musculus [16] = assay: Dose of compound causing a neurological deficit in 50% of mice after ip administration; 16 to > 100; in short: as §3
Mus musculus [17] = assay: Dose of compound causing a neurological deficit in 50% of mice after ip administration; 79-125; in short: as §3
Rattus norvegicus [18] = assay: Compound was evaluated for anticonvulsant activity by maximal electroshock assay(MES) in rat after po administration; 34-83
In short: (§5)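 Male Simonsen Sprague-Dawley-derived rats, 80-110 g, groups of 8-10, dosed with compound or aqueous vehicle; pretreatment 15 min after ip or 30 min after oral dosing. Transcorneal electroshock, 150 mA, 60 Hz, 0.2 s, given after the wire test. ED50 with 95% confidence limits from quantal data by Litchfield-Wilcoxon.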

Rattus norvegicus [19] = assay: Dose of compound causing a neurological deficit in 50% of rat after ip administration.
In short: (§6)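 Rats (Simonsen Sprague-Dawley-derived, 80-110 g, groups of 8-10) placed on a suspended 16-gauge, 65-cm copper wire just before electroshock. Deficit scored as inability to remain for 8 s. Pretreatment was 15 min ip or 30 min oral. Quantal data analysed by Litchfield-Wilcoxon to give ND50 with 95% limits.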

Rattus norvegicus [20] = assay: Dose of compound causing a neurological deficit in 50% of rat after po administration.; in short: as §6
Mus musculus [21] = assay: Compound was evaluated for anticonvulsant activity by maximal electroshock assay(MES) in mice after ip administration; 14-23; in short: as §2
Rattus norvegicus [22] = assay: Compound was evaluated for anticonvulsant activity by maximal electroshock assay(MES) in rat after ip administration; 8-23; in short: as §5

With `Cc1cc2ccc(C(=O)Cn3ccnc3)cc2cc1C.Cl` the ED50 (Mus musculus [1]) was 78 mg/kg, the ED50 (Mus musculus [2]) was 25 mg/kg and the ND50 (Mus musculus [3]) was >100 mg/kg. The ND50 (Mus musculus [4]) was >100 mg/kg, the PI (Mus musculus [5]) was >1.3 and the PI (Mus musculus [6]) was >4.

`COc1cc2cccc(C(=O)Cn3ccnc3)c2cc1OC.Cl` was tested, and the ED50 (Mus musculus [7]) was 79 mg/kg, the ND50 (Mus musculus [3]) was >100 mg/kg and the PI (Mus musculus [6]) was >1.3.

With `CC(C)c1ccc(C(=O)Cn2ccnc2)c2ccccc12.Cl` the ED50 (Mus musculus [8]) was 28 mg/kg, the ND50 (Mus musculus [9]) was 81 mg/kg and the PI (Mus musculus [6]) was 2.9.

With `Cl.c1ccc2cc(C3(Cn4ccnc4)OCCCO3)ccc2c1` the ED50 (Mus musculus [10]) was 57 mg/kg, the ND50 (Mus musculus [11]) was 30 mg/kg and the ND50 (Mus musculus [4]) was >100 mg/kg. The PI (Mus musculus [5]) was >1.7 and the PI (Mus musculus [6]) was 1.8.

With `Cl.O=C(Cn1ccnc1)c1ccc2cc(Cl)ccc2c1` the ED50 (Mus musculus [12]) was 51 mg/kg, the ND50 (Mus musculus [3]) was >100 mg/kg and the PI (Mus musculus [6]) was >2.

For `Cl.OC(CCn1ccnc1)c1ccc2ccccc2c1` (stereo not drawn), the ED50 (Mus musculus [13]) was 13 mg/kg, the ND50 (Mus musculus [14]) was 64 mg/kg and the PI (Mus musculus [6]) was 4.9.

For `COC(CCn1ccnc1)c1ccc2ccccc2c1.O=S(=O)(O)O` (stereo not drawn), the ED50 (Mus musculus [15]) was 11 mg/kg, the ND50 (Mus musculus [16]) was >39 mg/kg and the PI (Mus musculus [6]) was 3.5.

With `Cl.O=C(OC(Cn1ccnc1)c1ccc2ccccc2c1)c1ccccc1` (stereo not drawn) the ND50 (Mus musculus [17]) was 99 mg/kg, the ED50 (Rattus norvegicus [18]) was 53 mg/kg and the ND50 (Rattus norvegicus [19]) was >100 mg/kg. The ND50 (Rattus norvegicus [20]) was >100 mg/kg, the PI (Mus musculus [6]) was 5.2 and the ED50 (Mus musculus [21]) was 19 mg/kg. For the same molecule, the ED50 (Rattus norvegicus [22]) was 14 mg/kg.
